≈ marks a conversion by molar mass, not a printed value. Calls of active or inactive are those of the source. The calls are words filed in the database; no cut-off is given here.
Experiments:
Plasmodium falciparum [1] = assay: Antiplasmodial activity against chloroquine-resistant ring stage Plasmodium falciparum W2 infected in human RBC after 48 hrs by flow cytometric analysis; format: functional, organism-based; details: W2, 48 h
Procedure, shortened: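 Ring-stage W2 parasites at 1% in human erythrocytes, synchronized with 5% sorbitol. Incubated with compound 48 h at 37 °C in RPMI-1640 with 25 mM HEPES pH 7.4, 10% heat-inactivated human serum (or 0.5% Albumax/2% human serum) and hypoxanthine, under 3% O₂/5% CO₂/[…]. Cells fixed in 2% formaldehyde, stained in PBS with NH₄Cl, 0.1% Triton X-100 and 1 nM YOYO-1, then counted by flow cytometry.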

Plasmodium falciparum [2] = assay: Inhibition of Plasmodium falciparum falcipain-2 up to 50 uM
HEK-293T = assay: Cytotoxicity against HEK293T cells after 48 hrs by MTT assay; format: cell-based; details: Homo sapiens
[3] = Selectivity index, ratio of EC50 for HEK293T cells to IC50 for chloroquine-resistant ring stage Plasmodium falciparum W2; format: functional, HEK-293T
[4] = Inhibition of Plasmodium falciparum falcipain-2
[5] = Inhibition of hemozoin-like crystal formation after 5 days; format: functional; details: 120 h
Procedure, shortened: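 Hemozoin-like crystal stock suspension sonicated 3 min, diluted in fresh broth. Compounds 0.22-filtered, then added across a 0–1000 final range. Incubated 37 °C, 5% CO2 for 5 days, scored for presence or absence of crystal growth. Triplicate.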

[6] = Water-lipid distribution coefficient, log D of the compound at pH 5.2; format: physicochemical
[7] = Vacuolar accumulation ratio of the compound; format: ADME
Procedure, shortened: (§1)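 Calculated rather than measured. VAR: predicted trapping in acidic digestive vacuole from pH-dependent water/lipid distribution (log D). LAR: expected fraction concentrating in the vacuole's lipid component.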

[8] = Inhibition of hemozoin-like crystal formation up to 1 mM after 5 days; format: functional
Procedure, shortened: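 Hemozoin-like crystal stock suspension sonicated 3 min and diluted in fresh broth medium. Compounds in wells at 0–1000 final concentration after 0.22 filtration. Incubated at 37 °C, 5% CO₂, 5 days, then scored for presence or absence of crystal growth. Triplicate.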

[9] = Lipid accumulation ratio of the compound; format: physicochemical; procedure, shortened: as §1
[10] = Water-lipid distribution coefficient, log D of the compound at pH 7.4; format: physicochemical

MIC [5] [µM] | SMILES | IC50 (Plasmodium falciparum [1]) [µM] | inhibition (Plasmodium falciparum [2]) | EC50 (HEK-293T) [µM] | Selectivity Index [3] | IC50 [4] [µM] | logD [6] | Ratio [7] | inhibition [8] | Ratio [9] | logD [10]
– | O=C1/C(=C/c2ccccc2)Oc2cc(O)ccc21 | > 10 | inactive | > 100 | >10 | – | – | – | – | – | –
– | O=C1/C(=C/c2ccccc2Br)Oc2ccccc21 | > 10 | inactive | > 100 | >10 | – | – | – | – | – | –
– | O=C1/C(=C/c2ccc(Cl)cc2Cl)Oc2ccccc21 | > 10 | inactive | 68 | <6.8 | – | – | – | – | – | –
– | O=C1/C(=C/c2ccccc2)Oc2cc(-c3ccccc3)ccc21 | > 10 | inactive | > 100 | >10 | – | – | – | – | – | –
– | O=C1/C(=C/c2ccc(F)cc2F)Oc2ccccc21 | > 10 | inactive | > 100 | >10 | – | – | – | – | – | –
– | Cc1ccc(Oc2ccc(/C=C3\Oc4cc(O)ccc4C3=O)cc2)cc1 | 5.84 | inactive | 95 | >16 | – | – | – | – | – | –
– | O=C1/C(=C/c2ccc(-c3ccccc3)cc2)Oc2ccccc21 | > 10 | inactive | > 100 | >10 | – | – | – | – | – | –
– | O=C1/C(=C/c2ccc(-c3ccc(F)cc3)cc2)Oc2ccccc21 | > 10 | inactive | > 100 | >10 | – | – | – | – | – | –
– | COc1cc(/C=C2\Oc3c(OC)cccc3C2=O)cc(OC)c1OC | > 10 | inactive | > 100 | >10 | – | – | – | – | – | –
– | COc1cccc2c1O/C(=C\c1ccc(F)cc1F)C2=O | > 10 | inactive | > 100 | >10 | – | – | – | – | – | –
– | Cc1ccc(Oc2ccc(/C=C3\Oc4ccccc4C3=O)cc2)cc1 | > 10 | inactive | > 100 | >10 | – | – | – | – | – | –
– | COc1cccc2c1O/C(=C\c1ccc(Cl)cc1Cl)C2=O | 4.8 | – | > 100 | >21 | 18.6 | – | – | – | – | –
– | O=C1/C(=C/c2ccc(Nc3ccccc3)cc2)Oc2ccccc21 | 8.59 | inactive | > 100 | >12 | – | – | – | – | – | –
– | COc1cccc2c1O/C(=C\c1ccccc1)C2=O | > 10 | inactive | > 100 | >10 | – | – | – | – | – | –
125 (≈ 40 µg/mL) | CCN(CC)CCCC(C)Nc1ccnc2cc(Cl)ccc12 (stereo not given) [CHLOROQUINE] | – | – | – | – | – | – | – | – | – | –
– | O=C1/C(=C/c2ccc(Cc3ccccc3)cc2)Oc2ccccc21 | 7.34 | inactive | 87 | >12 | – | – | – | – | – | –
– | Nc1ccc(-c2cccc(/C=C3\Oc4ccccc4C3=O)c2)cn1 | 2.56 | inactive | 79 | >31 | – | 2.7 | 9.2 | inactive | 4643 | 3.67
– | Nc1ccc(-c2ccc3c(c2)O/C(=C\c2ccccc2)C3=O)cn1 | 3.03 | inactive | > 100 | >33 | – | 4.21 | 9.2 | inactive | 150233 | 5.18
– | COc1cc(/C=C2\Oc3ccccc3C2=O)cc(OC)c1OC | > 10 | inactive | > 100 | >10 | – | – | – | – | – | –
– | O=C1/C(=C/c2ccc(Oc3ccc(Cl)cc3)cc2)Oc2cc(O)ccc21 | 9.88 | inactive | 12 | >1 | – | – | – | – | – | –
– | CN(C)c1ccc(/C=C2\Oc3ccccc3C2=O)cc1 | 7.99 | inactive | > 100 | >13 | – | – | – | – | – | –
– | O=C1/C(=C/c2ccc(-c3ccc(Cl)cc3)cc2)Oc2ccccc21 | > 10 | inactive | > 100 | >10 | – | – | – | – | – | –

Reference: ChEMBL document CHEMBL3259771, “Probing the aurone scaffold against Plasmodium falciparum: design, synthesis and antimalarial activity” (Eur J Med Chem, 2014)
